# Compound activity as filed in PubChem.
# An excerpt weighted towards active compounds, which were near 1.9% of everything screened.
# RanGTP-Impb inh = disruptors of Ran-importin-beta complex formation – biochemical, FRET, CFP-Ran, YFP-importin-beta, homogeneous, primary screen; cell-free CFP-Ran/YFP-importin-beta FRET ratio; inhibition, % (test concentration not listed); actives 1.1% (n = 300,000);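 active = more than half of the replicate wells show a fall in the fluorescence ratio signal beyond about 16%, limit read from the data, passing the limit was not always enough; inconclusive = exactly half of the replicate wells pass the set limit; inactive = fewer than half of replicates pass the limit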;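 note: 0% = DMSO wells and 100% = Ran loaded with GDP instead of GTP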
# Hck Nef HTS = human Hck-Nef kinase inhibition | P08631 | Recombinant Hck-YEEI plus Nef, Z-Lyte FRET kinase assay | inhibition, % at 20 µM | actives 0.68% (n = 220,000);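 active = Hck-Nef kinase inhibition above about 50%, limit read from the data; inactive = inhibition below that limit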;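 note: 0% = DMSO with Hck plus Nef and 100% = Hck alone without Nef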
# Runt-SMMHC FRET = blocks binding of human RUNX1 Runt domain to CBFb-SMMHC | Q01196+Q13951 | Cerulean-Runt/Venus-CBFb-SMMHC FRET ratio 530/480, 1 h | inhibition, % at 20 µM | actives 0.74% (n = 220,000);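 active = mean inhibition across duplicate retests at 20 µM reaching about 50%, limit read from the data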;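 note: 0% = DMSO wells and 100% = wells with excess untagged CBFb-SMMHC; inhibitors lower the FRET ratio by blocking Runt binding to CBFb-SMMHC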
# Target sequence (Q01196 whole entry, looked up, the tested form may be a part): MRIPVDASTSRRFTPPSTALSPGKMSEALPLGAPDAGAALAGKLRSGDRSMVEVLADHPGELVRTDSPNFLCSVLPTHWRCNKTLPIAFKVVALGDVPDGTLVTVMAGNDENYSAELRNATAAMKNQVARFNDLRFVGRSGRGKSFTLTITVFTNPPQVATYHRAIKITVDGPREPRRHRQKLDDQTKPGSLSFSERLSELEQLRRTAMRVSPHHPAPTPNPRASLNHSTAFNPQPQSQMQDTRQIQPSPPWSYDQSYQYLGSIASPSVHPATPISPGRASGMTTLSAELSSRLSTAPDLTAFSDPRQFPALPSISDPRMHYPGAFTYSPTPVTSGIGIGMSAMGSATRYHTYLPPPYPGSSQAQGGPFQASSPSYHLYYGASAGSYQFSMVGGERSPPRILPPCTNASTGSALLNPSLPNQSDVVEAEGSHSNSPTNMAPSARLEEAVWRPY
# Target sequence (Q13951 whole entry, looked up, the tested form may be a part): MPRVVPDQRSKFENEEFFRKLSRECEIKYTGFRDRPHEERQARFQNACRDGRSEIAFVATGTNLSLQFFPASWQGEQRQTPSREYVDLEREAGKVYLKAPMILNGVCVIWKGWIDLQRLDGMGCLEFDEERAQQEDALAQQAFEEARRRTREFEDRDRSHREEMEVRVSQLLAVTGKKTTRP
# Runt-CBFb FRET = Runt domain-CBFb interaction inhibition | AID 1496 | Cerulean-Runt/Venus-CBFb FRET ratio 530/480, 1 h | actives 0.46% (n = 220,000) | Q01196+Q13951 | inhibition, % at 20 µM;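 active = inhibition over about 50% at 20 µM in the single-dose screen, limit read from the data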;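 note: 0% = DMSO wells and 100% = excess unlabeled CBFb competitor control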
#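 Buffer or medium: Tris pH 7.5 buffer with BSA. Assay system: Cerulean-labeled Runt domain protein. Amount: each fluorescent fusion protein 100 nM. Read-out basis: loss of energy transfer signal. Incubation: 1 h compound exposure, room temperature. Probe or stimulus: Venus-CBFb binding partner, 100 nM. Detection: FRET, excitation 422 nm, emission at 530 and 480 nm.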
# * = called active by the depositor; u = inconclusive; x = no result shown.
SMILES,RanGTP-Impb inh,Hck Nef HTS,Runt-SMMHC FRET,Runt-CBFb FRET
CCn1c(SCC(=O)NC2CCCCC2)nc2ccccc2c1=O,3.8,x,x,x
N#Cc1c(C#N)c(-c2ccccc2)n(-c2ccccc2)c1N,1.1,-0.5,-5.0,-0.9
Cc1ccc2c(c1)nnn2C1CCN(CC(=O)Nc2ccccc2N2CCOCC2)CC1,4.3,-1.0,2.5,83.6*
O=c1[nH]cc(COCc2ccccc2)c(=O)[nH]1,6.8,1.5,-1.5,-0.7
CCCc1cc(-n2ccnc2)n2c(nc3ccccc32)c1C#N,u,5.5,61.6*,88.5*
Cc1cccn2c(=O)c3cc(C#N)c(=NC(=O)c4ccccc4)n(Cc4ccco4)c3nc12,110.5*,x,x,x
CC(=O)Nc1sc2c(c1-c1nc3ccccc3s1)CCN(C(C)C)C2,x,-36.9,85.4*,23.7
NC(=O)c1c(NC(=O)c2ccc(S(=O)(=O)N3CCOCC3)cc2)sc2c1CCCCC2,2.5,2.1,-31.8,-4.3
O=C(O)c1nn2c(C(F)(F)F)cc(-c3cccs3)nc2c1Cl,-4.4,0.7,-16.7,-6.3
COC(=O)c1ccccc1NC(=O)NC1CCN(Cc2ccccc2)CC1,-1.2,0.2,-2.7,90.9*
CCCn1nc(NC(=O)CC(C)C)c2cc3ccccc3nc21,27.2*,14.0,22.9,-4.2
CC(=O)NCCn1c(SCC(=O)NC2CCCCC2)nc2ccccc2c1=O,18.1*,0.4,0.2,0.6
CCOC(=O)CSc1nc2ccccc2c(=O)n1Cc1ccco1,-1.7,-9.9,0.9,-0.2
COCCCn1c(=NC(C)=O)c(C#N)cc2c(=O)n3cccc(C)c3nc21,81.8*,38.6,81.7*,57.1*
Cc1cc(/C=c2/sc3nc4ccccc4n3c2=O)c(C)n1-c1ccccn1,15.5*,1.3,6.1,8.1
Cc1ccc(S(=O)(=O)C(C#N)c2nc3ccccc3nc2N2CCN(C)CC2)cc1 (stereo unspecified),64.2*,-2.7,78.7*,56.7*
CCc1ccc(-c2cn3nc(C)c(C)nc3n2)cc1,106.7*,21.5,74.3,x
Cc1c(C(=O)NC(C)CN2CCCCC2)oc2ccccc12 (stereo unspecified),1.7,7.1,1.8,1.2
Cc1cccn2c(=O)c3cc(C(=O)N(C)C)n(C)c3nc12,-5.3,23.0,-24.5,-10.9
COc1ccc(/C(O)=C2/C(=O)C(=O)N(CCN3CCOCC3)C2c2ccccn2)cc1 (stereo unspecified),x,-1.2,8.2,6.4
CCOc1ccc(CCNC(=O)c2nnc(CS(=O)(=O)c3ccccc3)o2)cc1OCC,0.5,x,x,x
COc1ccc(-c2c(C(F)(F)F)nn(C)c2NC(=O)CSCC(=O)O)cc1,-1.7,20.6,-1.6,0.2
O=C(c1cccc(Cl)c1)C1CCCN(C(=O)c2ccc3c(c2)OCO3)C1 (stereo unspecified),-0.6,x,x,x
Cc1ccc(N2C3=C(C(=O)CC(C)(C)C3)C(c3cn(C)nc3C)C3=C2CC(C)(C)CC3=O)cc1,25.6*,x,x,x
N#Cc1cc(NC(=O)c2ccc(F)cc2)c(=O)n2c1[nH]c1ccccc12,25.7*,22.6,-13.2,-2.8
SMILES,RanGTP-Impb inh,Hck Nef HTS,Runt-SMMHC FRET,Runt-CBFb FRET
O=C(Nc1cccc(Cl)c1)NC1CC2CCC(C1)N2Cc1ccco1 (stereo unspecified),33.5*,-11.1,-2.4,2.5
O=c1[nH]c(=O)c2ncc(-c3ccc(Cl)cc3)nc2[nH]1,-0.9,-3.7,85.3*,53.8*
O=c1cc(CN2CCN(Cc3ccccc3)CC2)c2cc3c(cc2o1)CCC3,-1.4,15.1,81.1*,2.2
COC(=O)COc1coc(CN2CCN(c3cccc(Cl)c3)CC2)cc1=O,0.5,x,x,x
COc1cccc(/C(O)=C2/C(=O)C(=O)N(CCN(C)C)C2c2ccccn2)c1 (stereo unspecified),u,0.0,-1.9,-0.6
CC(C)C(C(=O)Nc1ccc2c(c1)OCCOCCOCCOCCO2)N1C(=O)c2ccccc2C1=O (stereo unspecified),0.3,26.6,1.3,-1.4
COc1ccc(CCn2c(=N)c(C(=O)NCCN3CCOCC3)cc3c(=O)n4cccc(C)c4nc32)cc1OC,10.5,x,x,x
CN(C)c1nc(-c2ccccc2)c2cc(Cl)ccc2n1,21.5*,x,x,x
Nc1cc(=O)[nH]c(SCC(=O)Nc2ccc(Oc3ccccc3)cc2)n1,32.3*,x,x,x
COc1ccc(CCNc2ncnc3cc(OC)c(OC)cc23)cc1OC,0.9,31.2,-5.2,2.7
N=c1c(C(=O)NCCc2ccccc2)cc2c(=O)n3ccccc3nc2n1CC1CCCO1 (stereo unspecified),179.1*,x,x,x
COC(=O)c1c(NC(=O)CC2SC(N)=NC2=O)sc(C)c1C (stereo unspecified),-5.4,26.5,1.6,-2.5
Cc1cccc(C(=O)N=c2c(C#N)cc3c(=O)n4cccc(C)c4nc3n2Cc2ccco2)c1,111.8*,27.7,x,95.2*
Cc1c(/C(O)=C2/C(=O)C(=O)N(CCN3CCOCC3)C2c2ccccn2)cnn1-c1ccccc1 (stereo unspecified),34.6*,-17.8,18.0,12.4
COCCn1c(=N)c(C(=O)NCCc2ccccc2)cc2c(=O)n3cccc(C)c3nc21,191.6*,104.1*,x,x
COC(=O)c1ccccc1SCc1csc(C)n1,-5.1,x,x,x
Cc1ccc(S(=O)(=O)/C(C#N)=C/c2c(N3CCN(C)CC3)nc3ccccn3c2=O)cc1,65.5*,0.6,10.0,6.6
NC(=O)c1ccc(NC(=O)COC(=O)c2c3c(nc4ccccc24)/C(=C\c2cccs2)CCC3)cc1,16.3*,17.1,-16.3,-20.7
Cc1cc(C)c2nc(-c3ccncc3)cc(C(=O)N3CCN(Cc4ccccc4Cl)CC3)c2c1,1.5,x,x,x
Cc1ccc(O)c(-c2cc(-c3ccccc3[N+](=O)[O-])[nH]n2)c1,1.7,12.4,0.9,-1.5
O=c1cc(N2CCc3ccccc32)[nH]c(=O)n1-c1ccc(Br)cc1,-7.1,-0.1,7.3,7.1
COc1cc2cc(C(=O)Nc3ccccc3)c(N)nc2cc1OC,29.1*,18.8,48.5,15.7
O=C(CCN1C(=O)c2ccccc2S1(=O)=O)N1CCN(c2cccc(Cl)c2)CC1,0.1,x,x,x
O=C1Cc2ccccc2C(=O)N1Cc1cccc(Cl)c1,-3.2,x,x,x
Cc1ccccc1CN(C)Cc1cc(=O)oc2c(C)c(C)ccc12,3.7,x,x,x
CCCCn1c(NC(=O)c2ccccc2)c(C#N)c2nc3ccccc3nc21,x,21.0,25.6,5.9
CCCOc1ccc(/C=N/n2nnnc2N)cc1OC,-0.6,x,x,x
COc1ccc2nc(Nc3nc(C)c(C(C)=O)s3)sc2c1,18.1*,-8.6,41.7,11.2
